From ChEMBL document CHEMBL4373643, “Synthesis and biological evaluation of structurally diverse α-conformationally restricted chalcones and related analogues” (Medchemcomm, 2019)

Experiments:
[1] = system: DU-145; assay: Cytotoxicity against human DU145 cells assessed as reduction in cell viability incubated for 48 hrs by SRB assay; assay type: functional; conditions: DU-145, 48 h
Summary of the method: (§1)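 Cells from ATCC, plated at 7000–8000 cells/well in DMEM with 5% FBS and 1% gentamicin and left 24 h at 37 °C, 5% CO2. Compounds from a 10 mg mL–1 DMSO stock were serially diluted and added for 48 h. Cells were fixed with TCA (10% final), stained with SRB, and the dye solubilized in 10 mM Tris. A540 was normalized to A630, and GI50 was taken as 50% reduction in net protein increase.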

[2] = system: SK-OV-3; assay: Cytotoxicity against human SKOV3 cells assessed as reduction in cell viability incubated for 48 hrs by SRB assay; assay type: functional; conditions: SK-OV-3, 48 h; summary of the method: as §1
[3] = system: NCI-H460; assay: Cytotoxicity against human NCI-H460 cells assessed as reduction in cell viability incubated for 48 hrs by SRB assay; assay type: functional; conditions: NCI-H460, 48 h; summary of the method: as §1
[4] = biological target: Tubulin; assay: Inhibition of tubulin polymerization (unknown origin) incubated for 10 mins by spectrophotometry; assay type: protein-complex assay, Homo sapiens
[5] = system: HUVEC; assay: Cytotoxicity against HUVEC assessed as reduction in cell viability incubated for 48 hrs by SRB assay; assay type: cell-based; conditions: human
Summary of the method: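 HUVECs were grown in M200 with VEGF kit supplements in collagen I coated flasks, then plated at 9000 cells/well and given 48 h to attach. Compounds were added as 10-fold serial dilutions in M200 with LSGS kit, 1% gentamicin and 1% amphotericin B. Growth was read by SRB assay, and GI50 was taken as the concentration inhibiting growth by 50%.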

[6] = biological target: Tubulin (Homo sapiens) (UniProt P68371+Q9H4B7+P0DPH7+P68366+Q13509+Q71U36+P04350+Q3ZCM7+P07437+P68363+Q9BQE3+Q6PEY2+Q13885+Q9BVA1+Q9BUF5); assay: Inhibition of [3H]colchicine binding to tubulin (unknown origin) at 5 uM incubated for 10 mins by scintillation counting method relative to control; assay type: protein-complex assay
[7] = Selectivity index, ratio of GI50 for HUVEC to GI50 for human SKOV3 cells; assay type: toxicity; conditions: HUVEC versus SKOV3 cells, read-out: RatioGI50
[8] = Selectivity index, ratio of GI50 for HUVEC to GI50 for human NCI-H460 cells; assay type: toxicity; conditions: HUVEC versus NCI-H460 cells, read-out: RatioGI50
[9] = Selectivity index, ratio of GI50 for HUVEC to GI50 for human DU145 cells; assay type: toxicity; conditions: HUVEC versus DU145 cells, read-out: RatioGI50

COc1ccc2c(c1C#N)CC/C(=C\c1cc(OC)c(OC)c(OC)c1)C2=O
GI50 [1]: 57.2 µM
GI50 [2]: 33.3 µM
GI50 [3]: 44.4 µM
IC50 [4]: > 20 µM

COc1cc(/C=C2\CCCc3c(ccc(OC)c3[N+](=O)[O-])C2=O)cc(OC)c1OC
GI50 [1]: 5.94 µM
GI50 [2]: 16.1 µM
GI50 [3]: 5.96 µM
IC50 [4]: > 20 µM

COc1ccc2c(c1O)CC/C(=C\c1cc(OC)c(OC)c(OC)c1)C2=O
Activity [5]: Toxic
GI50 [1]: 5.49 µM
GI50 [2]: 6.29 µM
GI50 [3]: 6.44 µM
IC50 [4]: > 20 µM

COc1ccc2c(c1)CCC/C(=C\c1cc(OC)c(OC)c(OC)c1)C2=O
GI50 [1]: 9.71 µM
GI50 [2]: 12 µM
GI50 [3]: 6.57 µM
IC50 [4]: > 20 µM

COc1cc(/C=C2\CCc3c(ccc(OC)c3[N+](=O)[O-])C2=O)cc(OC)c1OC
GI50 [1]: 37.6 µM
GI50 [2]: 23.5 µM
GI50 [3]: 36.3 µM
IC50 [4]: > 20 µM

COc1ccc2c(c1O)CCC/C(=C\c1cc(OC)c(OC)c(OC)c1)C2=O
Activity [5]: Non-Toxic
inhibition [6]: 14%
selectivity ratio [7]: 10
GI50 [1]: 0.456 µM
GI50 [2]: 0.941 µM
GI50 [3]: 0.635 µM
selectivity ratio [8]: 10
selectivity ratio [9]: 10
IC50 [4]: > 20 µM

COc1ccc2c(c1)CC[C@H]1[C@H](c3cc(OC)c(OC)c(OC)c3)[C@@H]21
GI50 [1]: 41.1 µM
GI50 [2]: 54.5 µM
GI50 [3]: 38.8 µM
IC50 [4]: > 20 µM

COc1ccc(/C=C\c2cc(OC)c(OC)c(OC)c2)cc1O [COMBRETASTATIN A4]
GI50 [1]: 0.00602 µM
GI50 [2]: 0.00506 µM
GI50 [3]: 0.005 µM

COc1ccc2c(c1Br)CC/C(=C\c1cc(OC)c(OC)c(OC)c1)C2=O
GI50 [1]: 27.6 µM
GI50 [2]: 29.6 µM
GI50 [3]: 22.6 µM
IC50 [4]: > 20 µM

COc1cc(Cc2ccc3c(Br)c(OC)ccc3c2O)cc(OC)c1OC
GI50 [1]: 6.17 µM
GI50 [2]: 18.3 µM
GI50 [3]: 5.92 µM

COc1ccc2c(c1Br)CC[C@H]1[C@H](c3cc(OC)c(OC)c(OC)c3)[C@@H]21
GI50 [1]: 61.5 µM
GI50 [2]: 108 µM
GI50 [3]: 59.2 µM
IC50 [4]: > 20 µM

COc1cccc2c1C(=O)c1c(O)c3c(c(O)c1C2=O)C[C@@](O)(C(=O)CO)C[C@@H]3O[C@H]1C[C@H](N)[C@H](O)[C@H](C)O1 [DOXORUBICIN]
GI50 [1]: 0.108 µM
GI50 [2]: 0.0875 µM
GI50 [3]: 0.0547 µM

COc1ccc2c(c1Br)CCC/C(=C\c1cc(OC)c(OC)c(OC)c1)C2=O
GI50 [1]: 9.91 µM
GI50 [2]: 8.5 µM
GI50 [3]: 4.44 µM
IC50 [4]: > 20 µM

COc1ccc2c(c1N)CC/C(=C\c1cc(OC)c(OC)c(OC)c1)C2=O
Activity [5]: Toxic
GI50 [1]: 32.4 µM
GI50 [2]: > 135 µM
GI50 [3]: 46.4 µM
IC50 [4]: > 20 µM

COc1ccc2c(c1O)CCC(=C\c1cc(OC)c(OC)c(OC)c1)/C2=N\O
GI50 [1]: 23.9 µM
GI50 [2]: 38.2 µM
GI50 [3]: 22.8 µM
IC50 [4]: > 20 µM

COc1ccc2c(O)c(Cc3cc(OC)c(OC)c(OC)c3)ccc2c1
Activity [5]: Toxic
GI50 [1]: 8.84 µM
GI50 [2]: 7.5 µM
GI50 [3]: 13.4 µM
IC50 [4]: 17 µM

COc1ccc2c(c1N)CCC/C(=C\c1cc(OC)c(OC)c(OC)c1)C2=O
Activity [5]: Non-Toxic
inhibition [6]: 0.34%
selectivity ratio [7]: 100
GI50 [1]: 0.237 µM
GI50 [2]: 0.936 µM
GI50 [3]: 0.733 µM
selectivity ratio [8]: 100
selectivity ratio [9]: 100
IC50 [4]: > 20 µM

CC(=O)O[C@H]1C(=O)[C@@]2(C)[C@H]([C@H](OC(=O)c3ccccc3)[C@]3(O)C[C@H](OC(=O)[C@H](O)[C@@H](NC(=O)c4ccccc4)c4ccccc4)C(C)=C1C3(C)C)[C@]1(OC(C)=O)CO[C@@H]1C[C@@H]2O [PACLITAXEL]
GI50 [1]: 0.00152 µM
GI50 [2]: 0.00136 µM
GI50 [3]: 0.00165 µM

COc1cc(Cc2ccc3c(O)c(OC)ccc3c2O)cc(OC)c1OC
GI50 [1]: 23.4 µM
GI50 [2]: 21.9 µM
GI50 [3]: 24.4 µM

COc1cc(Cc2ccc3c(N)c(OC)ccc3c2O)cc(OC)c1OC
GI50 [1]: 49.7 µM
GI50 [2]: 16.4 µM
GI50 [3]: 65.2 µM

COc1ccc2c(c1)CC/C(=C\c1cc(OC)c(OC)c(OC)c1)C2=O
GI50 [1]: 22.6 µM
GI50 [2]: 40.3 µM
GI50 [3]: 22.4 µM
IC50 [4]: > 20 µM

COc1ccc2c(c1Br)CCC(=C\c1cc(OC)c(OC)c(OC)c1)/C2=N\O
GI50 [1]: 50.1 µM
GI50 [2]: 80.1 µM
GI50 [3]: 47 µM
IC50 [4]: > 20 µM

COc1cc(Cc2ccc3c([N+](=O)[O-])c(OC)ccc3c2O)cc(OC)c1OC
GI50 [1]: 18.6 µM
GI50 [2]: 21 µM
GI50 [3]: 22.9 µM
